MrgX1 antagonist – antagonists of human MrgX1 receptor | Q96LB2 | MRGX1-HEK293 calcium flux, Fluo-4, BAM8-22 antagonism; stronger effect = lower value | B-score at 10 µM | 1.3% of 310,000 active | AID 588676;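 active = calcium-response B-score plate-corrected more than 3 library SD below zero, starting fluorescence within 5 deviations, no agonist response on first addition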;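 also: peak minus trough fluorescence over baseline after final BAM8-22 challenge near maximal dose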
RGS4 inh – human RGS4 inhibition | P49798 | HEK293 M3R/RGS4 inducible, Fluo-4 calcium flux; stronger effect = higher value; triggered by carbachol at its EC20 | B-score at 10 µM | 0.45% of 310,000 active | AID 463165;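 active = B-score, a plate-corrected calcium signal, over three deviations above library mean, with baseline fluorescence within five deviations of library mean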;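 also: RGS4 expression induced by doxycycline in cells with stable M3 receptor; B-score is computed from the integrated fluorescence ratio over baseline after carbachol; higher B-score means a larger calcium signal and so more RGS4 inhibition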
Target sequence (P49798 whole entry, looked up): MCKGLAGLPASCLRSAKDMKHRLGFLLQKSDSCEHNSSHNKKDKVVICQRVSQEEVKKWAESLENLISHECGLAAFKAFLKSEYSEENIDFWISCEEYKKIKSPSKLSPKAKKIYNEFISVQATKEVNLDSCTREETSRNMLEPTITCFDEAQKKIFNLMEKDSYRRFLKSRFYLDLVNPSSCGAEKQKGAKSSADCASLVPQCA
RGS4 pot – RGS4 potentiation or activation. HEK293 M3R/inducible RGS4, carbachol calcium flux Fluo4; stronger effect = lower value. B-score at 10 µM. 0.92% of 310,000 active;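 active = B-score of the integrated calcium signal more than 4 SD below the library mean, with starting fluorescence not abnormally high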;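 also: negative B-score means reduced calcium response which marks RGS4 activation or potentiation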
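System – HEK293 FlpIn-TREx cells, stable M3R, doxycycline-inducible RGS4 · Reagent – ECmax carbachol challenge · Times – compound preincubation 20 min at room temperature before agonist · Technique – Fluo4 fluorescence kinetic imaging of calcium · Measure – B score of integrated Fluo4 ratio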
MrgX1 ag – human MrgX1 receptor agonism, primary screen. Q96LB2. MrgX1-HEK293 cells, Fluo-4 calcium fluorescence, agonist mode; stronger effect = higher value. B-score at 10 µM. 0.44% of 310,000 active;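 active = calcium response B-score plate-corrected fluorescence ratio at least 3 library SD, with starting fluorescence B-score inside 5 SD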
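Material – MrgX1-expressing HEK293 cells · Input – 15,000 cells seeded per well · Dosing – compound as first of three additions · Times – overnight seeding, then 1 h dark dye loading · Measured by – kinetic Fluo-4 NW fluorescence of intracellular calcium · Read-out – B-scored fluorescence response ratio · Benchmarks – positive and negative control wells on each plate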
MrgX1 PAM – allosterically activates human MrgX1 receptor signaling; AID 588675; 0.63% of 310,000 active; B-score at 10 µM; MrgX1-HEK293, Fluo-4 calcium flux, FDSS; stronger effect = higher value; Q96LB2;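 active = plate-corrected calcium response at least 3 library SD above typical, normal starting fluorescence, not activating the receptor alone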;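 also: compound read alongside a low EC10 to EC30 dose of BAM8-22 agonist; peak minus trough fluorescence over baseline measured at the second addition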
Kir21 block – inhibitors of mouse Kir2.1 inward-rectifier potassium channel. B-score at 10 µM. HEK293-Kir2.1, FluxOR thallium flux fluorescence; stronger effect = lower value. 0.85% of 310,000 active. P35561;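 active = fluorescence ratio B-score at or below minus 3 SD of library scores, with starting-brightness B-score within 2 SD, cut at about -4.2 in these data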;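 also: channel flux triggered by added potassium and thallium sulfate stimulus; B-score of peak minus minimum fluorescence over baseline after thallium stimulus; more negative B-score means stronger Kir2.1 block with less thallium influx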
Target sequence (P35561 whole entry, looked up): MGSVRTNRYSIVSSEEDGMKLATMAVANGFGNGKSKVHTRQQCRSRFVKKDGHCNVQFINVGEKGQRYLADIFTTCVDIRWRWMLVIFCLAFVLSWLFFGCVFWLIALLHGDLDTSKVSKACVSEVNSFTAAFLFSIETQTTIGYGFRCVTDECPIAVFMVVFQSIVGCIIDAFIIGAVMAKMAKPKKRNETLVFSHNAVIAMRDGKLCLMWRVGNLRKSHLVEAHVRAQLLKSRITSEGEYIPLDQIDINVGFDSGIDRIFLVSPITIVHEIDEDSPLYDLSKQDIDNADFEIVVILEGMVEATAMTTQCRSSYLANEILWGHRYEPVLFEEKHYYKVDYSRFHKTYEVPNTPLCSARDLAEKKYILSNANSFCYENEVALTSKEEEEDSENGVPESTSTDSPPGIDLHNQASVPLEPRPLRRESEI
* hit, by the source's call; i = inactive; x = no result given. Most compounds without a hit are left out; they make up all but 4.1% or so of the library.

SMILES	MrgX1 antagonist	RGS4 inh	RGS4 pot	MrgX1 ag	MrgX1 PAM	Kir21 block
COc1ccc(-c2csc(NC(=O)CSc3n[nH]c(C)n3)n2)cc1	i	i	i	i	6.86*	-0.53
CC(C)/C=C(/C(=O)c1ccc(Cl)cc1Cl)n1cncn1	i	i	i	i	i	0.53
Cc1ccc(-c2csc(NC(=O)c3ccc(Br)cc3)c2C(=O)O)cc1	i	i	i	30.7*	i	0.2
COc1ccc(Cl)cc1NC(=S)NCCc1ccc(F)cc1	i	i	i	i	i	-4.64*
Cc1cc(OCC#N)nc(N)n1	i	i	i	i	i	-0.59
Cc1cc(/C=C2\C(=N)N3N=C(CC(=O)N4CCOCC4)SC3=NC2=O)c(C)n1Cc1ccccc1	i	i	i	i	i	1.08
CCOC(=O)Cc1c(C)nc(SC)[nH]c1=O	i	i	i	i	i	-0.4
CCCOC(=O)c1ccc(Oc2coc3c(CN(CC)CC)c(O)ccc3c2=O)cc1	i	i	-8.6*	i	i	-0.35
Cc1cc(C(=O)O)ccc1-n1c(C)cc(C=C2C(=O)c3ccccc3C2=O)c1C	i	i	i	29.4*	i	-2.1
COc1cc(Cl)c(S(=O)(=O)NCCN2CCOCC2)cc1Cl	i	i	i	i	i	0.17
COc1cccc2sc(Nc3nc(-c4ccccn4)cs3)nc12	i	i	-8.67*	i	7.81*	-0.65
CC[C@H](C)[C@@H]1NC(=O)c2cc([N+](=O)[O-])cc(I)c2SC[C@@H](C(N)=O)NC(=O)[C@H](CCCCN)NC1=O	-6.61*	x	x	i	i	x
c1coc(-c2nnc3sc(Cc4cccs4)nn23)c1	-7.15*	i	i	i	i	-0.66
O=C(N/N=C/c1ccncc1)c1ccc(COc2cccc3cccnc23)cc1	i	i	i	i	i	-0.55
CN(Cc1ccccc1)c1nc(N)c([N+](=O)[O-])c(NCc2ccccc2)n1	i	i	i	i	i	-4.55*
C/C(=N\O)c1ccccc1C(=O)O	-6.25*	i	i	i	i	0.35
COc1ccc(/C=C\C(=O)Oc2cccc(/C=N/NC(=O)Cc3ccc(OC)c(OC)c3)c2)cc1	-5.48*	i	i	i	i	0.04
COc1ccccc1N1C(=O)[C@@H]2C(C(=O)CN3C(=O)c4ccccc4C3=O)=NN[C@@H]2C1=O	i	i	i	i	i	0.03
CS/C(=N\S(=O)(=O)c1ccc(Cl)cc1)c1ccccc1	i	i	i	i	i	-5.27*
Cc1c(CCC(=O)NCCCn2ccnc2)c(=O)oc2cc3occ(C(C)(C)C)c3cc12	i	i	-7.32*	i	i	-2.17
COc1nccc(Nc2ccccc2)c1C#N	i	x	x	i	i	x
COc1ccc(-c2cc(C(F)(F)F)c3c(n2)sc2c(O)cc(=O)[nH]c23)c(OC)c1	i	i	i	39.1*	i	-2.36
CCOC(=O)C1=c2s/c(=C\c3ccncc3)c(=O)n2C(N)=C(C(=O)OC)C1c1ccncc1 (centres undefined)	i	i	i	i	i	-0.11
Cc1nc2ccccc2nc1N/N=C/c1ccc(O)cc1	i	i	i	i	i	1.05
CCCCNc1c(-c2cccc(-c3ccc(OC)cc3)c2)nc2ccc(C)cn12	i	i	-7.8*	i	i	0.19
SMILES	MrgX1 antagonist	RGS4 inh	RGS4 pot	MrgX1 ag	MrgX1 PAM	Kir21 block
Cc1cccc(OCC(=O)NCC(=O)N/N=C/c2cc(Br)ccc2OCc2ccccc2)c1	i	i	i	i	i	1.37
COc1cccc2c1C(=O)C=C(C)C2=O	-7.71*	i	-7.14*	i	i	-2.08
Cc1cc(C)nc(NN2C(=O)/C(=C/c3ccccc3)SC2=S)n1	i	i	i	i	i	0.57
O=S1(=O)c2ccccc2N=NN1Cc1ccc(Cl)c(Cl)c1	i	i	i	28.8*	i	-0.64
CC1(c2ccc(OC(F)F)cc2)NC(=O)N(CC(=O)Nc2ccc3[nH]c(=O)[nH]c3c2)C1=O (centres undefined)	i	i	i	i	i	-0.4
C=CCC(C(=O)NC(C)c1ccccc1)C(=O)NC(C)c1ccccc1 (centres undefined)	i	i	i	i	i	1.95
COc1ccc(Nc2ccnc(Nc3ccc(OC)cc3)n2)cc1	i	i	i	i	i	-6.52*
Nc1cc(Cl)ccc1Oc1ccc2ccccc2c1	i	i	i	i	i	1.15
COc1ccc(-n2c(=O)c3c4c(sc3n3c(=S)[nH]nc23)CCC4)cc1	i	i	i	i	i	-0.01
Cc1nc(N/N=C/c2ccc(O)cc2)c2cnn(-c3ccccc3)c2n1	-7.51*	i	i	i	i	0.3
COc1ccc(Cc2nnc(SCC(=O)Nc3ccc(N4CCOCC4)cc3)o2)cc1	i	i	i	i	i	0.55
Cc1c(CCOC(=O)CC23CC4CC(CC(C4)C2)C3)sc[n+]1Cc1ccccc1	i	i	-7.66*	i	i	-1.84
Cc1cc(C(=O)N2CCC(Cc3ccccc3)CC2)ccc1[N+](=O)[O-]	i	i	i	i	i	0.89
C=CCn1c(NCc2c[nH]c3ccccc23)nc2ccccc21	i	i	i	i	i	-5.59*
COc1ccc(/C=N/Nc2nnc(Cc3ccccc3)c(=O)[nH]2)cc1	i	i	i	27.8*	i	-0.37
O=[N+]([O-])c1ccc2nc(-c3ccccc3[N+](=O)[O-])[nH]c2c1	i	i	i	i	i	-0.72
COc1ccc(-c2nn(-c3ccccc3)cc2/C=C/C(=O)O)cc1[N+](=O)[O-]	i	i	i	i	9.17*	-0.68
O=C1/C(=C\c2ccc(O)cc2)SC(=S)N1/N=C/c1ccc(O)cc1	i	i	i	39.1*	i	-0.45
CC1(C)CCCN(C(=O)N2c3ccccc3Sc3ccccc32)C1	i	i	-9.23*	i	i	-0.34
COC(=O)C1=C(C)N(Cc2ccccc2)C(=NCCc2cccnc2)N[C@H]1c1ccccc1	i	i	i	i	i	-11.1*
COc1ccccc1/C=C1\SC(=S)N(CCC(=O)Nc2ccc(C(=O)O)c(O)c2)C1=O	i	i	i	i	i	1.07

Source: PubChem (Johns Hopkins Ion Channel Center)
